Experiments:
Raji [1] = assay: Inhibition of the growth of Raji lymphoma cells at 6.25 ug/ml concentration; format: functional; settings: Homo sapiens
Procedure, shortened: (§1)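 Lymphoma cells were suspended in RPMI 1640 with 20% heat-inactivated FCS, 2 mM L-glutamine, penicillin and streptomycin at 37 °C in 5% CO2. Cells were plated at 0.02×10^6 per well with varied quinone concentrations. MTT reduction was measured on day 3. Five replicate wells were used per concentration, in 2–3 repeat experiments. Inhibition is expressed as % versus 0.5% ethanol vehicle wells.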

Jurkat [2] = assay: Inhibition of the growth of Jurkat lymphoma cells at 12.5-25.0 ug/ml concentration; format: functional, Homo sapiens; procedure, shortened: as §1
Raji [3] = assay: Inhibition of the growth of Raji lymphoma cells at 12.5-25.0 ug/ml concentration; format: functional, Homo sapiens; procedure, shortened: as §1
SNB-19 = assay: Concentration of compound required to inhibit the growth of SNB-19 cells; format: functional, cell-based; settings: Homo sapiens
Procedure, shortened: (§2)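 Adherent/epithelial cancer cells were grown in RPMI 1640 with 10% heat-inactivated FCS, 2 mM L-glutamine, penicillin and streptomycin at 37 °C in 5% CO2. Cells were seeded at 0.02×10^6 per well with varied quinone concentrations. MTT readout was taken after 3 days. Five replicate wells were used per concentration, in 2–3 repeat experiments. Results are % inhibition versus untreated wells given 0.5% ethanol vehicle.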

HT-29 = assay: Inhibition of the growth of HT-29 colon cancer cells at 3.125 ug/ml concentration; format: functional; settings: Homo sapiens; procedure, shortened: as §2
MCF7 = assay: Inhibition of the growth of MCF-7 mammary cancer cells at 3.125 ug/ml concentration; format: functional; settings: Homo sapiens; procedure, shortened: as §2
Jurkat [4] = assay: Inhibition of the growth of Jurkat lymphoma cells at 0.2 ug/ml concentration; format: functional; settings: Homo sapiens; procedure, shortened: as §1
Raji [5] = assay: Inhibition of the growth of Raji lymphoma cells at 0.2 ug/ml concentration; format: functional; settings: Homo sapiens; procedure, shortened: as §1
Raji [6] = assay: Inhibition of the growth of Raji lymphoma cells at 1.56 ug/ml concentration; format: functional; settings: Homo sapiens; procedure, shortened: as §1
Jurkat [7] = assay: Inhibition of the growth of Jurkat lymphoma cells at 1.56 ug/ml concentration; format: functional; settings: Homo sapiens; procedure, shortened: as §1

## CCCCCC1=CC(=O)C2=C(OC(C)(C)c3ccc(C)cc32)C1=O
Raji [1]
  inhibition at 6.25 µg/mL: 50%
Jurkat [2]
  Inhibition: 50%
Raji [3]
  Inhibition: 50%

## CCCCCC1=CC(=O)C2=C(OC(C)(C)[C@@H]3CC=C(C)C[C@@H]23)C1=O
SNB-19
  Concentration: 100 µg/mL

## C=C(C)C1CCC(C)=C[C@H]1C1=C(O)C=C(CCCCC)C(=O)C1=O (stereo not given in full)
HT-29
  inhibition at 3.125 µg/mL: 50%
MCF7
  inhibition at 3.125 µg/mL: 50%
Jurkat [4]
  inhibition at 0.2 µg/mL: 50%
Raji [5]
  inhibition at 0.2 µg/mL: 50%
Raji [6]
  inhibition at 1.56 µg/mL: 80%
Jurkat [7]
  inhibition at 1.56 µg/mL: 80%

Reference: ChEMBL document CHEMBL1148368, “Synthesis and antitumor activity of quinonoid derivatives of cannabinoids” (2004)
